Active and inactive are the calls of the source. The rule behind the calls is not given here.
How the values were obtained:
[1] = tested on: SW480; test: Induction of TRPV6 mRNA expression in human SW480 cells at 100 nM after 24 hrs by real-time PCR relative to 1-alpha,25-dihydroxyvitamin D3; format: functional
Summary of the method: (§1)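 Cells seeded at 1 × 10⁴ per well and treated 24 h later with ethanol vehicle or 100 nM ligand for 24 h. Total RNA taken by a chloroform method, reverse-transcribed, and target mRNA quantified by SYBR Green real-time PCR, normalized to ACTIN mRNA. Culture media: HEK293 in DMEM 5% FBS; SW480 and HaCaT in DMEM 10% FBS; MG63 in MEM 10% FBS; THP-1 and U937 in RPMI1640 10% FBS; all at 37 °C, 5% CO₂.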

[2] = tested on: MG-63; test: Induction of cyp24A1 mRNA expression in human MG63 cells at 100 nM after 24 hrs by real-time PCR relative to 1-alpha,25-dihydroxyvitamin D3; format: functional; summary of the method: as §1
[3] = tested on: HaCaT; test: Induction of cathelicidine antimicrobial peptide mRNA expression in human HaCaT cells at 100 nM after 24 hrs by real-time PCR relative to 1-alpha,25-dihydroxyvitamin D3; format: functional; summary of the method: as §1
[4] = biological target: T1, Vitamin D3 receptor (Homo sapiens, UniProt P11473); test: Activation of human VDR expressed in HEK293 cells cotransfected CMX-GAL4-NCoR2 and 4-tk-LUC assessed as inhibition of NCoR2 binding to VDR by mammalian two-hybrid assay; format: cell-based
T1 sequence (P11473 whole entry): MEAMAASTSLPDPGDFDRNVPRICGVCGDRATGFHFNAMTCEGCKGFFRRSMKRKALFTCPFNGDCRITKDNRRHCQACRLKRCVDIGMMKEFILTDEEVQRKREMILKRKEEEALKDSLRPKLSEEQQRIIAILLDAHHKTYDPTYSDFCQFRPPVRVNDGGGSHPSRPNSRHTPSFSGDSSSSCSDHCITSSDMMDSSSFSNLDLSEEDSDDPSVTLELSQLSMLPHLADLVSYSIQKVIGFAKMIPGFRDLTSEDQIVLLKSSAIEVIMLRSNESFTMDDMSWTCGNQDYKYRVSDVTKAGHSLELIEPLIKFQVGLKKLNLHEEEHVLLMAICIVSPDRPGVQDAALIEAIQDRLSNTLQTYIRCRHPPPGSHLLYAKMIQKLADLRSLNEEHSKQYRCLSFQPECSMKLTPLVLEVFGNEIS
Summary of the method: (§2)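 HEK293 cells in DMEM with 5% FBS, per well: 50 ng TK-MH100(UAS)×4-LUC reporter, 10 ng pCMX-β-galactosidase, 15 ng pCMX-VP16-VDR, and 15 ng of a GAL4 fusion. The fusion was RXRα for heterodimerisation, SRC-1 for coactivator binding, N-CoR, or SMRT (NCoR2). Cells were treated across a concentration range. Luciferase was normalised to β-galactosidase.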

[5] = tested on: THP-1; test: Induction of cathelicidine antimicrobial peptide mRNA expression in human THP1 cells at 100 nM after 24 hrs by real-time PCR relative to 1-alpha,25-dihydroxyvitamin D3; format: functional; summary of the method: as §1
[6] = tested on: HaCaT; test: Induction of cyp24A1 mRNA expression in human HaCaT cells at 100 nM after 24 hrs by real-time PCR relative to 1-alpha,25-dihydroxyvitamin D3; format: functional; summary of the method: as §1
[7] = biological target: T1, Vitamin D3 receptor; test: Transactivation of human VDR expressed in HEK293 cells cotransfected with mouse VDRE, Tk-Sppx3-LUC reporter plasmid measured after 24 hrs by luciferase reporter assay; format: cell-based
Summary of the method: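 HEK293 cells in DMEM with 5% FBS, calcium phosphate-transfected per well with 50 ng TK-Spp×3-LUC (mouse osteopontin VDRE), 10 ng pCMX-β-galactosidase, 15 ng pCMX-VDR and 15 ng pCMX-RXRα. Compounds were tested across a concentration range and cells harvested after 16–24 h. Luciferase was normalised to β-galactosidase. EC50 and efficacy relative to 1,25(OH)₂D₃.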

[8] = biological target: T1, Vitamin D3 receptor; test: Activation of human VDR expressed in HEK293 cells cotransfected CMX-GAL4-SRC1 and 4-tk-LUC assessed as SRC1 interaction with AF2 surface of VDR by mammalian two-hybrid assay; format: cell-based; summary of the method: as §2
[9] = tested on: U-937; test: Induction of cathelicidine antimicrobial peptide mRNA expression in human U937 cells at 100 nM after 24 hrs by real-time PCR relative to 1-alpha,25-dihydroxyvitamin D3; format: functional; summary of the method: as §1
[10] = biological target: T1, Vitamin D3 receptor; test: Activation of human VDR expressed in HEK293 cells cotransfected CMX-GAL4-RXRalpha and 4-tk-LUC assessed as heterodimerization with RXRalpha by mammalian two-hybrid assay; format: cell-based; summary of the method: as §2
[11] = tested on: THP-1; test: Induction of cyp24A1 mRNA expression in human THP1 cells at 100 nM after 24 hrs by real-time PCR relative to 1-alpha,25-dihydroxyvitamin D3; format: functional; summary of the method: as §1
[12] = biological target: T1, Vitamin D3 receptor; test: Activation of human VDR expressed in HEK293 cells cotransfected CMX-GAL4-N-CoR and 4-tk-LUC assessed as inhibition of N-CoR binding to VDR by mammalian two-hybrid assay; format: cell-based; summary of the method: as §2
[13] = biological target: T2, Vitamin D3 receptor (Homo sapiens) (UniProt P11473); settings: HEK293, 10 to 1000 nM
T2 sequence (whole entry): T1 sequence (P11473 whole entry)

[14] = biological target: T1, Vitamin D3 receptor; test: Displacement of [3H]-1,25(OH)2D3 from GST-fused human VDR-LBD expressed in Escherichia coli BL21
Summary of the method: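 hVDR-LBD (aa 140–427) as a GST fusion from E. coli BL21 sonicated lysate, 1 μg in pH 7.5 Tris/KCl/DTT/CHAPS buffer with BSA. Ligand in EtOH was preincubated 30 min at RT. [26,27-methyl-³H]-1,25(OH)₂D₃ was then added for 20 h at 4 °C. Free ligand was removed with dextran-coated charcoal and centrifugation, and bound radioactivity counted. IC50 from at least two triplicate runs.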

[15] = tested on: SW480; test: Induction of cyp24A1 mRNA expression in human SW480 cells at 100 nM after 24 hrs by real-time PCR relative to 1-alpha,25-dihydroxyvitamin D3; format: functional; summary of the method: as §1
[16] = tested on: U-937; test: Induction of cyp24A1 mRNA expression in human U937 cells at 100 nM after 24 hrs by real-time PCR relative to 1-alpha,25-dihydroxyvitamin D3; format: functional; summary of the method: as §1
[17] = tested on: HEK293; test: Induction of cyp24A1 mRNA expression in HEK293 cells at 100 nM after 24 hrs by real-time PCR; format: functional, cell-based; settings: Homo sapiens; summary of the method: as §1
[18] = biological target: T2, Vitamin D3 receptor (Homo sapiens); test: Inhibition of 1,25(OH)2D3-induced transactivation of human VDR expressed in HEK293 cells cotransfected with mouse VDRE, Tk-Sppx3-LUC reporter plasmid measured after 24 hrs by luciferase reporter assay; format: cell-based
Summary of the method: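 HEK293 cells in DMEM with 5% FBS were calcium-phosphate cotransfected with TK-Spp×3-LUC reporter, pCMX-β-galactosidase, pCMX-VDR and pCMX-RXRα. Cells were then exposed to a range of test concentrations together with 10 nM 1,25(OH)₂D₃. Harvest came 16–24 h later, with luciferase normalized to β-galactosidase.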

[19] = tested on: HEK293; test: Induction of cyp24A1 mRNA expression in HEK293 cells at 100 nM after 24 hrs by real-time PCR relative to 1-alpha,25-dihydroxyvitamin D3; format: functional, Homo sapiens; summary of the method: as §1
[20] = tested on: U-937; test: Induction of cathelicidine antimicrobial peptide mRNA in human U937 cells at 100 nM after 24 hrs by real-time PCR relative to skin cells; format: functional
Summary of the method: (§3)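 THP-1 and U937 cells were grown in RPMI1640 with 10% FBS and penicillin/streptomycin at 37 °C under 5% CO₂, and plated at 1 × 10⁴ cells/well. After 24 h, cells got an ethanol control, 100 nM 1,25(OH)₂D₃ or 100 nM analogue for 24 h. RNA was extracted by a chloroform method and reverse-transcribed. CAMP was measured by SYBR Green real-time PCR, normalized to ACTIN mRNA and compared with 1,25(OH)₂D₃.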

[21] = tested on: THP-1; test: Induction of cathelicidine antimicrobial peptide mRNA expression in human THP1 cells at 100 nM after 24 hrs by real-time PCR relative to skin cells; format: functional; summary of the method: as §3

Row | Compound | Activity [1] | Activity [2] | Activity [3] | EC50 [4] | Activity [5] | Activity [6] | EC50 [7] | EC50 [8] | Activity [9] | EC50 [10] | Activity [11] | EC50 [12] | inhibition [13] | IC50 [14] | Activity [15] | Activity [16] | Activity [17] | Activity [19] | fold change (FC) [20] | fold change (FC) [21] | further results
1 | C=C1[C@H](O)CC(=C/C=C2\CCC[C@]3(C)[C@@H]([C@H](C)CC#C[C@@H](O)C45CC6CC(CC(C6)C4)C5)CC[C@@H]23)C[C@H]1O | 65% | 50% | 60% | 0.5 nM | 105% | 30% | 0.07 nM | 1.5 nM | 125% | 0.6 nM | 70% | 0.4 nM | inactive | 0.5 nM | 50% | 85% | Active |  |  |  | 
2 | C=C1[C@H](O)CC(=C/C=C2\CCC[C@]3(C)[C@@H]([C@H](C)/C=C/C[C@H](O)C45CC6CC(CC(C6)C4)C5)CC[C@@H]23)C[C@H]1O |  |  |  |  |  |  |  |  |  |  |  |  |  |  |  |  |  |  |  |  | inhibition [18]: Dose-dependent effect
3 | C=C1[C@H](O)CC(=C/C=C2\CCC[C@]3(C)[C@@H]([C@H](C)CC#C[C@H](O)C45CC6CC(CC(C6)C4)C5)CC[C@@H]23)C[C@H]1O | 30% | 5% | 15% | 4.1 nM | 20% | 22% | 6.6 nM | 15 nM | 30% | 4.4 nM | 1% | 4 nM | Active | 12 nM | 32% | 1% |  | 15% |  |  | 
4 | C=C1/C(=C\C=C2/CCC[C@]3(C)[C@@H]([C@H](C)CCCC(C)(C)O)CC[C@@H]23)C[C@@H](O)C[C@@H]1O |  |  |  |  |  |  |  |  |  |  |  |  |  |  |  |  | Active |  |  |  | 
5 | C=C1[C@H](O)CC(=C/C=C2\CCC[C@]3(C)[C@@H]([C@H](C)CC#C[C@@H](O)CC45CC6CC(CC(C6)C4)C5)CC[C@@H]23)C[C@H]1O | 35% | 50% | 15% | 2.8 nM | 55% | 10% | 1.1 nM | 13.5 nM | 65% | 0.8 nM | 10% | 1.8 nM | Active | 12 nM | 10% | 50% |  | 30% | 3.5 | 3.5 | 
6 | C=C1[C@H](O)CC(=C/C=C2\CCC[C@]3(C)[C@@H]([C@H](C)CC#C[C@H](O)CC45CC6CC(CC(C6)C4)C5)CC[C@@H]23)C[C@H]1O | 40% | 50% | 20% | 2.4 nM | 74% | 10% | 1.5 nM | 6.5 nM | 75% | 2.3 nM | 10% | 3.7 nM | Active | 13 nM | 10% | 50% |  | 45% | 3.5 | 3.5 | 

From ChEMBL document CHEMBL3259615, “Combination of triple bond and adamantane ring on the vitamin D side chain produced partial agonists for vitamin D receptor” (J Med Chem, 2014)
